Test results published in ChEMBL document CHEMBL3769381 (J Med Chem, 2016).
The source made the active and inactive calls. The rule behind the calls is not given here.

Legend:
[1] = molecular target: T1, Adenosine receptor A1 (Homo sapiens) (UniProt P30542); assay: Agonist activity at human Adenosine A1 receptor expressed in yeast cells coexpressed with chimeric GPA1/Galphai1 at 100 uM after 16 hrs by beta galactosidase reporter gene assay; type: cell-based
T1 sequence (whole entry): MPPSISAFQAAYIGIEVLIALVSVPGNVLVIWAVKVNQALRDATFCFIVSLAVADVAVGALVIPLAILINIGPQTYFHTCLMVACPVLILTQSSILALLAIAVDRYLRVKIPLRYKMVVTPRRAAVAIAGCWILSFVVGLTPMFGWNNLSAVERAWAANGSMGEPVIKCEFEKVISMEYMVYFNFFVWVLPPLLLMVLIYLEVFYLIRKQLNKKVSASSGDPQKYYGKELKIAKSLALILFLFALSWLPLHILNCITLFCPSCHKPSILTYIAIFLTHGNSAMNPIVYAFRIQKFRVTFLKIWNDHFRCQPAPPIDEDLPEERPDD
Outline: (§1)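 Human receptor expressed from GAPDH promoter (p426-GPD) in Δfar1 FUS1-lacZ yeast with Gpa1p(1-467) carrying the 5 C-terminal Gα residues. Cells are grown overnight in SD-URA at 30°C, diluted 1:10 and grown 8 h. They are set to OD600 0.02 and given compound at 1% v/v DMSO for 16 h at 30°C. A2A strain is grown in SD-URA-HIS, with 5 mM 3-amino-triazole in treatment media. Read-out: ONPG, (OD430−OD620)/OD620.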

Adenosine receptor A2a [2] = molecular target: T2, Adenosine receptor A2a (Homo sapiens, UniProt P29274); assay: Agonist activity at human Adenosine A2A receptor expressed in yeast cells coexpressed with chimeric GPA1/Galphas at 100 uM after 16 hrs by beta-galactosidase reporter gene assay; type: cell-based; outline: as §1
T2 sequence (P29274 whole entry): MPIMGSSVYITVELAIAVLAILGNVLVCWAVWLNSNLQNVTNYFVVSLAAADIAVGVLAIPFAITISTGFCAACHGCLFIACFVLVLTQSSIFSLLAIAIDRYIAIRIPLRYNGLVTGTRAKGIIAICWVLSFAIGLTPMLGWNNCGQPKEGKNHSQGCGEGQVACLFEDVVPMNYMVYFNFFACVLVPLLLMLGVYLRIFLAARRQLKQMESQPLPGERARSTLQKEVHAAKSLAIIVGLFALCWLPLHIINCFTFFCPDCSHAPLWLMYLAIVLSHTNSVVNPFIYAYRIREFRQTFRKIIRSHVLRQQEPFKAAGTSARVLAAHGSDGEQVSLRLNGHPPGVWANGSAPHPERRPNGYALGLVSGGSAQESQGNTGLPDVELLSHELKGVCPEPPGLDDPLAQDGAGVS

[3] = molecular target: T3, Adenosine receptor A2b (Homo sapiens) (UniProt P29275); assay: Agonist activity at human Adenosine A2B receptor expressed in yeast cells coexpressed with chimeric GPA1/Galphas at 100 µM after 16 hrs by beta-galactosidase reporter gene assay; type: cell-based
T3 sequence (whole entry): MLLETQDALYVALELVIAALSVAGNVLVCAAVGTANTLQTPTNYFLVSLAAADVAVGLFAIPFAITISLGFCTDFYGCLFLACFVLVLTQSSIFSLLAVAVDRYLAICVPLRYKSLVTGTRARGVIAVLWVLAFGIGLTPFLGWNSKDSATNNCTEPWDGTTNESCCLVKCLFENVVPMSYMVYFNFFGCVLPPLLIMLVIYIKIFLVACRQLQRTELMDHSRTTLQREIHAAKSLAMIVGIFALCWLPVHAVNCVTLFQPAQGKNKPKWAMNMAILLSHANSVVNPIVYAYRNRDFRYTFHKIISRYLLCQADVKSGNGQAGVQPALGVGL
Outline: (§2)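 Yeast (Δfar1, FUS1-lacZ) express A2BR from the GAPDH promoter alongside Gpa1p/Gαs chimera. The OD600 is 0.02 and compound is added in 1% v/v DMSO for 16 h at 30°C. β-Galactosidase is read with ONPG at OD430, normalised as (OD430−OD620)/OD620. […] Three-parameter logistic fit gives EC50 and Emax. Data are from 5-8 independent experiments.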

[4] = molecular target: T3, Adenosine receptor A2b (Homo sapiens); assay: Binding affinity to human Adenosine A2B receptor expressed in yeast cells coexpressed with GPA1/Galphas; type: cell-based
Outline: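 pKA is derived by non-linear regression of the operational model of agonism applied to 16 h yeast FUS1-lacZ concentration-response data, with A2BR coupled to the GPA1/Gαs chimera.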

Adenosine receptor A1 [5] = molecular target: T4, Adenosine receptor A1 (Homo sapiens, UniProt P30542); assay: Competitive antagonist activity at human Adenosine A1 receptor expressed in yeast cells after 16 hrs by LacZ reporter gene assay; type: cell-based; settings: read-out: pA2 (converted)
T4 sequence (P30542 whole entry): T1 sequence (whole entry)

[6] = molecular target: T1, Adenosine receptor A1 (Homo sapiens)
Adenosine receptor A2a [7] = molecular target: T2, Adenosine receptor A2a
Adenosine receptor A1 [8] = molecular target: T4, Adenosine receptor A1; assay: Displacement of [3H]CPX from human Adenosine A1 receptor expressed in DDT1MF-2 cells; type: cell-based
Adenosine receptor A1 [9] = molecular target: T4, Adenosine receptor A1; assay: Displacement of [3H]CPX from human Adenosine A1 receptor expressed in CHO cells; type: cell-based
Adenosine receptor A1 [10] = molecular target: T4, Adenosine receptor A1; assay: Agonist activity at human Adenosine A1 receptor expressed in yeast cells coexpressed with chimeric GPA1/Galphai1 after 16 hrs by beta galactosidase reporter gene assay; type: cell-based
Adenosine receptor A2a [11] = molecular target: T2, Adenosine receptor A2a; assay: Agonist activity at human Adenosine A2A receptor expressed in yeast cells coexpressed with chimeric GPA1/Galphas after 16 hrs by beta-galactosidase reporter gene assay; type: cell-based
Adenosine receptor A2b = molecular target: T5, Adenosine receptor A2b (Homo sapiens, UniProt P29275); assay: Agonist activity at human Adenosine A2B receptor expressed in yeast cells coexpressed with chimeric GPA1/Galphas after 16 hrs by beta-galactosidase reporter gene assay; type: cell-based
T5 sequence (P29275 whole entry): T3 sequence (whole entry)
Outline: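 Yeast (Δfar1, FUS1-lacZ) express A2BR from the GAPDH promoter alongside Gpa1p/Gαs chimera. The OD600 is 0.02 and compound is added in 1% v/v DMSO for 16 h at 30°C. β-Galactosidase is read with ONPG at OD430, normalised as (OD430−OD620)/OD620. Three-parameter logistic fit gives EC50 and Emax. Data are from 5-8 independent experiments.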

[12] = molecular target: T3, Adenosine receptor A2b (Homo sapiens); assay: Agonist activity at human Adenosine A2B receptor expressed in yeast cells coexpressed with chimeric GPA1/Galphas after 16 hrs by beta-galactosidase reporter gene assay relative to NECA; type: cell-based; outline: as §2
Adenosine receptor A1 [13] = molecular target: T4, Adenosine receptor A1; assay: Agonist activity at human Adenosine A1 receptor transfected in CHO-K1 cells assessed as inhibition of forskolin-stimulated cAMP production after 30 mins by multimode microplate reader analysis; type: functional, cell-based
Adenosine receptor A3 = molecular target: T6, Adenosine receptor A3 (Homo sapiens, UniProt P0DMS8); assay: Agonist activity at human Adenosine A3 receptor transfected in CHO-K1 cells assessed as inhibition of forskolin-stimulated cAMP production after 30 mins by multimode microplate reader analysis; type: functional, cell-based
T6 sequence (P0DMS8 whole entry): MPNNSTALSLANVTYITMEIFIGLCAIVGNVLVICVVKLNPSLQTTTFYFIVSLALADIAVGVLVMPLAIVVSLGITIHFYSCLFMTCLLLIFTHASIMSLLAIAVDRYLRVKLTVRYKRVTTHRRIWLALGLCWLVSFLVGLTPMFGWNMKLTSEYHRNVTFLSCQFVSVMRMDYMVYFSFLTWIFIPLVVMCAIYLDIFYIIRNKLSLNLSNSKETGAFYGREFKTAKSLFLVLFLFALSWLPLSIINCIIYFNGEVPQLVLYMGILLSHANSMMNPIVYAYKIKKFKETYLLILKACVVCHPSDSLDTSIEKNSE
Outline: (§3)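 CHO-K1 cells are transiently transfected with receptor (2 µg DNA, FuGene 6) and harvested at 48 h. They are co-incubated with 10 µM forskolin and ligand (10 pM to 1 µM) for 30 min at room temperature. cAMP is measured by LANCE kit. Data are expressed as % of the 10 µM forskolin response.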

[14] = molecular target: T7, Adenosine receptor A3 (Homo sapiens) (UniProt P0DMS8); assay: Agonist activity at human Adenosine A3 receptor transfected in CHO-K1 cells assessed as inhibition of forskolin-stimulated cAMP production after 30 mins by multimode microplate reader analysis relative to total forskolin; type: functional, cell-based; set-up: concentration or dose not given beside the values
T7 sequence (whole entry): T6 sequence (P0DMS8 whole entry)
Outline: as §3, with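 “h. Cells are resuspended in PBS with 0.1% BSA and 25 µM rolipram, at 2500 cells/well.” for “h.”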

[15] = molecular target: T1, Adenosine receptor A1 (Homo sapiens); remark: listed apart in the source
Adenosine receptor A2a [16] = molecular target: T2, Adenosine receptor A2a; remark: listed apart in the source
[17] = molecular target: T3, Adenosine receptor A2b (Homo sapiens)

Row | Activity [1] | Activity (Adenosine receptor A2a [2]) | Activity [3] | pKA [4] | Kb (Adenosine receptor A1 [5]) [nM] | pKA [6] | pKA (Adenosine receptor A2a [7]) | Ki (Adenosine receptor A1 [8]) [nM] | Ki (Adenosine receptor A1 [9]) [nM] | EC50 (Adenosine receptor A1 [10]) [nM] | EC50 (Adenosine receptor A2a [11]) [nM] | EC50 (Adenosine receptor A2b) [nM] | Emax [12] [%] | IC50 (Adenosine receptor A1 [13]) [nM] | IC50 (Adenosine receptor A3) [nM] | Activity [14] [%] | log(activity) [15] | log(activity) (Adenosine receptor A2a [16]) | log(activity) [17] | SMILES
1 | inactive | inactive | inactive | inactive | 398 | inactive | inactive |  |  |  |  |  |  |  |  |  |  |  |  | O[C@@H]1[C@H](O)[C@@H](CSc2ccccc2F)O[C@H]1n1cnc2c(N[C@@H]3CCC[C@H]3OCc3ccccc3)ncnc21
2 | inactive | inactive | inactive | inactive | 5010 | inactive | inactive | 113 | 1100 |  |  |  |  |  |  |  |  |  |  | O[C@@H]1[C@H](O)[C@@H](CSc2ccccc2F)O[C@H]1n1cnc2c(N[C@@H]3CCC[C@H]3O)ncnc21 [GS-9667]
3 |  |  |  | 3.5 |  | 4.3 | 3.9 |  |  | 1000 | 15800 | 126000 | 32.2 | 0.0295 | 269 | -38 | 1.6 | 0.5 | 0.1 | CCNC(=O)[C@H]1O[C@@H](n2cnc3c(N[C@@H]4CCC[C@H]4OCc4ccccc4)ncnc32)[C@H](O)[C@@H]1O
